Reference: publication PMC5935509 (Bioactive Materials, 2017)

Tested on: HeLa cells
Experiment: Cytotoxicity measurement, CCK-8 cell viability assay
Assay type: cell-based
Settings: 24 h of incubation, mean, n = 4
Outline: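 HeLa cells seeded at 10⁴ cells/well. For the combination arm, anticancer drug was added first (final 1, 10 or 100 µM), then self-assembling peptide at final 16 or 26 µM, charge-matched between peptides. Peptide-alone wells received the same peptide levels. After 24 h, drug and peptide were removed and viability read by CCK-8 absorbance at 450 nm. Four replicates, mean ± SD.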

Compound: COc1cccc2c1C(=O)c1c(O)c3c(c(O)c1C2=O)C[C@@](O)(C(=O)CO)C[C@@H]3O[C@H]1C[C@H](N)[C@H](O)[C@H](C)O1 [DOX, Doxorubicin]
- cell viability (1 μM DOX, K10 16 μM or K6 26 μM): 70%
- cell viability (100 μM DOX): 18%
